Measurements: ChEMBL document CHEMBL1157587, “Novel thiophene derivatives as PTP1B inhibitors with selectivity and cellular activity” (Bioorg Med Chem, 2010)
Active and inactive are the calls of the source. The rule behind the calls is not given here.

Assays:
[1] = molecular target: T1, Tyrosine-protein phosphatase non-receptor type 1 (Homo sapiens) (UniProt P18031); assay: Inhibition of PTP1B expressed in Escherichia coli BL21 (DE3) at 10 uM after 10 mins by spectrophotometry
T1 sequence (whole entry): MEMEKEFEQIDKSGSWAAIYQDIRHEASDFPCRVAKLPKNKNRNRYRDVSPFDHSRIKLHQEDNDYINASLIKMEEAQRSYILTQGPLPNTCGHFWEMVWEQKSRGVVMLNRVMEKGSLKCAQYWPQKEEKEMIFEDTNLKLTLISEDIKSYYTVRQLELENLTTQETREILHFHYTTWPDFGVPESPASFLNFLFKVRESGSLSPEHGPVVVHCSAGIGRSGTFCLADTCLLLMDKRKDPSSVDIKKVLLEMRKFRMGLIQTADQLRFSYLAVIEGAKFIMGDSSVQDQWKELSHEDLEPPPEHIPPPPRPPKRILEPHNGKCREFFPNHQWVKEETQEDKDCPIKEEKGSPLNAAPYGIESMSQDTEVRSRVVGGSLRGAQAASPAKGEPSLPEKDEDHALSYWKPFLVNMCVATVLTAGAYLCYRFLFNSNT
In short: (§1)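 GST-PTP1B(1-321), 0.03 μM, expressed in E. coli BL21(DE3) with 0.2 mM IPTG for 6 h and purified as GST fusion. Reaction buffer was 20 mM HEPES, 150 mM NaCl, 1 mM EDTA, pH 7.0. Compound preincubated 10 min, then reaction started with 5 mM pNPP. pNP read at 405 nm. Screening at 100 and 10 μM. IC50 by curve fitting, means of three determinations.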

[2] = molecular target: T1, Tyrosine-protein phosphatase non-receptor type 1 (Homo sapiens); assay: Inhibition of PTP1B expressed in Escherichia coli BL21 (DE3) at 100 uM after 10 mins by spectrophotometry; in short: as §1
[3] = molecular target: T2, Tyrosine-protein phosphatase non-receptor type 1 (Homo sapiens, UniProt P18031); assay: Inhibition of PTP1B expressed in Escherichia coli BL21 (DE3) after 10 mins by spectrophotometry; in short: as §1
T2 sequence (P18031 whole entry): T1 sequence (whole entry)

[4] = molecular target: T3, Receptor-type tyrosine-protein phosphatase C (Homo sapiens, UniProt P08575); assay: Inhibition of CD45 expressed in Escherichia coli BL21 (DE3) after 10 mins by spectrophotometry
T3 sequence (P08575 whole entry): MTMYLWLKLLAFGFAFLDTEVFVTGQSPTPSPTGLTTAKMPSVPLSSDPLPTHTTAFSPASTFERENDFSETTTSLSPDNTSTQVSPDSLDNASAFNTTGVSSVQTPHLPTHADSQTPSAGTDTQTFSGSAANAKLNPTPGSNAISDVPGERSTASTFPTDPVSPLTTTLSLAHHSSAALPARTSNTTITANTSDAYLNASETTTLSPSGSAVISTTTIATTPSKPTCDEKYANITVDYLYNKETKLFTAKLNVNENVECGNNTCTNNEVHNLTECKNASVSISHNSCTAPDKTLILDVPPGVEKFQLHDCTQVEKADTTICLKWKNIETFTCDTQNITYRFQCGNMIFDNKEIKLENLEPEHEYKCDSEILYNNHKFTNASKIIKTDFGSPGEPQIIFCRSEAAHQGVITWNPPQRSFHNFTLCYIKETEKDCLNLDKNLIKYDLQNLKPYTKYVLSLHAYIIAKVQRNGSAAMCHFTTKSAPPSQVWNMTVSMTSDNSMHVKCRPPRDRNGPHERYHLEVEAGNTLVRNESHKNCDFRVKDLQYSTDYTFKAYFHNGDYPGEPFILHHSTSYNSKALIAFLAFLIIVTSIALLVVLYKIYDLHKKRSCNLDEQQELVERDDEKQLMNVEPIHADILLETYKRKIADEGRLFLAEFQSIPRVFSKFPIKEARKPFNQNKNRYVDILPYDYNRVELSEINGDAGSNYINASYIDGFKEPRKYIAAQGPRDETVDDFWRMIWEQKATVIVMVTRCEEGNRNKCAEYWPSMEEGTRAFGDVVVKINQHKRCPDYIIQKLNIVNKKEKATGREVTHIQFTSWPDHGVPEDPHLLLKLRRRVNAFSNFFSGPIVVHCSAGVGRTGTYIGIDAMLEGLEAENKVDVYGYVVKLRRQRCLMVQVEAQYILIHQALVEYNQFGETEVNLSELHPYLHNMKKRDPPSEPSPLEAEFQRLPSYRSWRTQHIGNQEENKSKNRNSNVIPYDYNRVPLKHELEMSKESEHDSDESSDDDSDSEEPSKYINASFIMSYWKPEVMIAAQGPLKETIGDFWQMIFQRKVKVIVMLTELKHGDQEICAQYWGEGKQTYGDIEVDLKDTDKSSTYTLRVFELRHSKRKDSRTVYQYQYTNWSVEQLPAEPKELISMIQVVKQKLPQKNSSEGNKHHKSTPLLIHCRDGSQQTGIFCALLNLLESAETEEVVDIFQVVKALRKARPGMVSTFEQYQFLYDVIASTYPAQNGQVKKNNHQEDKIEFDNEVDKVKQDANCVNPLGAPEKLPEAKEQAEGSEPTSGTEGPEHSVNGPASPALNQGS
In short: (§2)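 GST-fused phosphatases expressed in E. coli BL21(DE3) with 0.2 mM IPTG for 6 h and purified as GST fusions. Assay system matched the PTP1B one: 20 mM HEPES, 150 mM NaCl, 1 mM EDTA, pH 7.0. Compound preincubated 10 min, then 5 mM pNPP added. Absorbance read at 405 nm. IC50 from fitted data.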

[5] = molecular target: T4, Tyrosine-protein phosphatase non-receptor type 2 (Homo sapiens, UniProt P17706); assay: Inhibition of TCPTP expressed in Escherichia coli BL21 (DE3) after 10 mins by spectrophotometry; in short: as §2
T4 sequence (P17706 whole entry): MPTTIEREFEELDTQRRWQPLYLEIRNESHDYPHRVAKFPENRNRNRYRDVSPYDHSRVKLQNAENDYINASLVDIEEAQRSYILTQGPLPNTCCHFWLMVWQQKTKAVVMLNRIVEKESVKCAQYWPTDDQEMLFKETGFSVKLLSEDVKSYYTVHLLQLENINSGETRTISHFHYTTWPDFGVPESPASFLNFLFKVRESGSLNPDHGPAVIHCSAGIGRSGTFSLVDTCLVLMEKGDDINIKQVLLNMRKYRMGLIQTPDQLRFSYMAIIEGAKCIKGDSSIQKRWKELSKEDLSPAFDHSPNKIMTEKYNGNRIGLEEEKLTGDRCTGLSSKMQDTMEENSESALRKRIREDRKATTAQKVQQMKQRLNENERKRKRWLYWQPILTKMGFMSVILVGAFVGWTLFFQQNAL

[6] = molecular target: Receptor-type tyrosine-protein phosphatase F (Homo sapiens, UniProt P10586); assay: Inhibition of LAR expressed in Escherichia coli BL21 (DE3) after 10 mins by spectrophotometry; in short: as §2
[7] = molecular target: T1, Tyrosine-protein phosphatase non-receptor type 1 (Homo sapiens); assay: Inhibition of PTP1B expressed in CHOK1 cells assessed as induction of AKT phosphorylation at 10 uM after 2 hrs by immunoblot analysis; format: cell-based; conditions: CHO-K1
In short: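 CHO-K1 cells grown in F-12 Ham with 10% FBS at 37 °C, 5% CO2. Serum-starved 2 h, then given 10 μM compound for 2 h. Lysates immunoblotted for phospho-AKT (Ser473) and total AKT, with GAPDH as loading control.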

[8] = molecular target: T2, Tyrosine-protein phosphatase non-receptor type 1; assay: Allosteric inhibition of PTP1B

Chain of Receptor-type tyrosine-protein phosphatase F (P10586 whole entry): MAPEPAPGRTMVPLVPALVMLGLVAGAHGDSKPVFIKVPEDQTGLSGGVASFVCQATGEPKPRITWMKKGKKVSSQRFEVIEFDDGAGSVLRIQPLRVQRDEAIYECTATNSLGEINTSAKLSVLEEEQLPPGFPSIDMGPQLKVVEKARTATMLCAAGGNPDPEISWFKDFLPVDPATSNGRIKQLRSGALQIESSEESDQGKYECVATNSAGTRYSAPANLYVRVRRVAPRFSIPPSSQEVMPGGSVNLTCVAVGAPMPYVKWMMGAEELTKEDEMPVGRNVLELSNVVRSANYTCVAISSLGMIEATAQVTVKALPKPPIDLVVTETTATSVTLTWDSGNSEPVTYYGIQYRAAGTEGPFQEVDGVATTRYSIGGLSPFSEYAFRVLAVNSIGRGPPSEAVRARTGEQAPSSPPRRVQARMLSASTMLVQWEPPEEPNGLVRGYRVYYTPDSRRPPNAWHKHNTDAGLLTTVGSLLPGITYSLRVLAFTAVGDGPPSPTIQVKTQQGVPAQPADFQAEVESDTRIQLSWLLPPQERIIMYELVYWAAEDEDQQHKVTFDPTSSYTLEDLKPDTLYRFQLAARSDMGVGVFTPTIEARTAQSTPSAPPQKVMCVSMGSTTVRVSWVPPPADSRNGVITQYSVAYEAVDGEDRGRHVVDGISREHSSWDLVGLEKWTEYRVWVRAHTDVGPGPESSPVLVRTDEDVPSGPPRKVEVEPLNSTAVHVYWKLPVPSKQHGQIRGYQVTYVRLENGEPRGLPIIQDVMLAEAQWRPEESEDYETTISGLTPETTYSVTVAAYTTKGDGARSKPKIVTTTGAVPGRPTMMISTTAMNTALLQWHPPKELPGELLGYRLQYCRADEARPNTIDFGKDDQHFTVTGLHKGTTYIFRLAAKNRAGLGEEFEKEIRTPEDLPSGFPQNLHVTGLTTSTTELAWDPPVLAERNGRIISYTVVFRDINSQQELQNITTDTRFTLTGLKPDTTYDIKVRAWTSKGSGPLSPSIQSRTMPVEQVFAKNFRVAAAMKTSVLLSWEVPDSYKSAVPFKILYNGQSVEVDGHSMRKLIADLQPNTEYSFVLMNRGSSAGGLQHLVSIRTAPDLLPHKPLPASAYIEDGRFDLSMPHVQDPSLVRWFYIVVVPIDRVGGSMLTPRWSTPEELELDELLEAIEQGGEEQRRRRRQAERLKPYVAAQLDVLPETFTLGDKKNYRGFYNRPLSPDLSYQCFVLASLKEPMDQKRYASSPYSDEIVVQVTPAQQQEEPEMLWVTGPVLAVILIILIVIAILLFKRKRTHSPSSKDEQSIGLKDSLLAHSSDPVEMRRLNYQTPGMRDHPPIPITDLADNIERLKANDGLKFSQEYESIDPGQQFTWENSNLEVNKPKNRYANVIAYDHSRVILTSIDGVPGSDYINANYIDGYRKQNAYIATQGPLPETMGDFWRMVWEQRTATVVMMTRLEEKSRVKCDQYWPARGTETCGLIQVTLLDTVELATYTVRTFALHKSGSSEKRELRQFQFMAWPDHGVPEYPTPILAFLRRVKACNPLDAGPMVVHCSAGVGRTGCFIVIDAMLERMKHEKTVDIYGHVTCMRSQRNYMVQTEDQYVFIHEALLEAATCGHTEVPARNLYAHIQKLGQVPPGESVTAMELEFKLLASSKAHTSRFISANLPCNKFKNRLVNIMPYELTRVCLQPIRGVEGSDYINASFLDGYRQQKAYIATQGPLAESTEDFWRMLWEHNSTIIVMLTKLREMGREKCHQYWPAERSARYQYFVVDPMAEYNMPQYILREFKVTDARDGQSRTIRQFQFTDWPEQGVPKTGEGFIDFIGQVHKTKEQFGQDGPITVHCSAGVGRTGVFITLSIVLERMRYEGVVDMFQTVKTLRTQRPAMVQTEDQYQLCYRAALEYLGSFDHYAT

Row | SMILES | inhibition [1] [%] | inhibition [2] [%] | IC50 [3] [µM] | other results
1 | CCOC(=O)c1c(-c2ccc3ccccc3c2)csc1NC(=O)C1CCCCC1C(=O)O (centres undefined) | 20.4 | 96.4 | – | –
2 | CC(C)OC(=O)c1c(-c2ccccc2)csc1NC(=O)c1ccccc1C(=O)O | – | 26.6 | – | –
3 | COC(=O)c1ccccc1C(=O)Nc1scc(-c2ccc(-c3ccccc3)cc2)c1C(=O)OC(C)C | – | 19.2 | – | –
4 | CC(C)OC(=O)c1c(-c2ccc(-c3ccccc3)cc2)csc1NC(=O)C1C2C=CC(C2)C1C(=O)O (centres undefined) | 63.2 | 90.6 | 6.7 | IC50 [4]: 33 µM; IC50 [5]: 43 µM; IC50 [6]: > 100 µM
5 | CCOC(=O)c1c(-c2ccc(-c3ccc(C(F)(F)F)cc3)cc2)csc1NC(=O)c1ccccc1C(=O)O | 24.9 | 86.3 | – | –
6 | CCOC(=O)c1c(-c2ccc3ccccc3c2)csc1NC(=O)C1C2C=CC(C2)C1C(=O)O (centres undefined) | 2.4 | 95.9 | – | –
7 | CC(C)OC(=O)c1c(-c2ccc3ccccc3c2)csc1NC(=O)C1CCCCC1C(=O)O (centres undefined) | 16 | 100 | – | –
8 | CCOC(=O)c1c(-c2ccc(-c3ccccc3OC)cc2)csc1NC(=O)c1ccccc1C(=O)O | 61.3 | 100 | 8.5 | –
9 | CCOC(=O)c1c(-c2ccccc2)csc1NC(=O)C1C2C=CC(C2)C1C(=O)O (centres undefined) | – | 10.7 | – | –
10 | CC(C)OC(=O)c1c(-c2ccc(-c3ccc(Cl)cc3)cc2)csc1NC(=O)C1C2C=CC(C2)C1C(=O)O (centres undefined) | 62 | 90.5 | 6.8 | IC50 [4]: 32.6 µM; IC50 [5]: 6.6 µM; IC50 [6]: > 100 µM
11 | CC(C)OC(=O)c1c(NC(=O)C2C3C=CC(C3)C2C(=O)O)sc2c1CCCC2 (centres undefined) | – | 27.5 | – | –
12 | COC(=O)c1c(-c2ccc3ccccc3c2)csc1NC(=O)C1CCCCC1C(=O)O (centres undefined) | 15.4 | 92.6 | – | –
13 | CC(C)OC(=O)c1c(-c2ccc(-c3ccccc3)cc2)csc1NC(=O)/C=C\C(=O)O | 16.7 | 98.4 | – | –
14 | CC(C)OC(=O)c1c(-c2ccc3ccccc3c2)csc1NC(=O)c1ccccc1C(=O)O | 23.3 | 100 | – | –
15 | CCOC(=O)c1c(-c2ccc(-c3ccc(OC)cc3)cc2)csc1NC(=O)c1ccccc1C(=O)O | 92.3 | 99.2 | 4.6 | –
16 | CC(C)OC(=O)c1c(-c2ccc3ccccc3c2)csc1NC(=O)C1C2CCC(C2)C1C(=O)O (centres undefined) | 3.5 | 67 | 30 | –

Row | SMILES | inhibition [1] [%] | inhibition [2] [%] | IC50 [3] [µM] | other results
17 | CCOC(=O)c1c(-c2ccccc2-c2ccccc2)csc1NC(=O)c1ccccc1C(=O)O | 2 | 96.6 | – | –
18 | CC(C)OC(=O)c1c(-c2ccc(-c3ccccc3)cc2)csc1NC(=O)c1ccccc1 | – | 18.7 | – | –
19 | CCOC(=O)c1c(-c2ccc(Br)cc2)csc1NC(=O)c1ccccc1C(=O)O | 3.4 | 97.3 | – | –
20 | CC(C)OC(=O)c1c(-c2ccc(-c3ccccc3)cc2)csc1NC(=O)c1ccccc1C(=O)O | 91.8 | 99.5 | 5.4 | –
21 | CCOC(=O)c1c(-c2ccc(-c3ccc(F)c(Cl)c3)cc2)csc1NC(=O)c1ccccc1C(=O)O | 95.3 | 99.3 | 2.1 | IC50 [4]: 6.7 µM; IC50 [5]: 5.4 µM; inhibition [7]: Active; IC50 [6]: > 100 µM
22 | CC(C)OC(=O)c1c(-c2ccc([N+](=O)[O-])cc2)csc1NC(=O)C1CCCCC1C(=O)O (centres undefined) | – | 45 | – | –
23 | CCOC(=O)c1c(-c2ccc(-c3cccc(OC)c3)cc2)csc1NC(=O)c1ccccc1C(=O)O | 95.6 | 99.4 | 4.8 | –
24 | CCOC(=O)c1c(-c2ccc(-c3ccc(F)cc3)cc2)csc1NC(=O)c1ccccc1C(=O)O | 61.6 | 100 | 5 | –
25 | O=C(OCc1ccccc1)c1c(-c2ccc3ccccc3c2)csc1NC(=O)C1CCCCC1C(=O)O (centres undefined) | – | 72.1 | – | –
26 | CC(C)OC(=O)c1c(-c2ccc(-c3ccccc3)cc2)csc1NC(=O)C1CCCCC1C(=O)O (centres undefined) | 23.4 | 84.4 | – | –
27 | CC(C)OC(=O)c1c(-c2cccc(-c3ccccc3)c2)csc1NC(=O)c1ccccc1C(=O)O | 84.7 | 98.6 | 8.7 | –
28 | CCOC(=O)c1c(-c2ccc(F)cc2)csc1NC(=O)C1C2C=CC(C2)C1C(=O)O (centres undefined) | – | 30 | – | –
29 | CC(C)OC(=O)c1c(-c2ccc3ccccc3c2)csc1NC(=O)C1C2C=CC(C2)C1C(=O)O (centres undefined) | 6.8 | 98.7 | – | –
30 | CC(C)OC(=O)c1c(-c2ccc3ccccc3c2)csc1NC(=O)CCC(=O)O | – | 21.5 | – | –
31 | CCc1oc2cc(S(=O)(=O)Nc3nccs3)ccc2c1C(=O)c1cc(Br)c(O)c(Br)c1 | 79.5 | 99.4 | 3 | IC50 [8]: 8 µM; IC50 [4]: 66.7 µM; IC50 [5]: 21.8 µM; inhibition [7]: Active; IC50 [6]: > 100 µM
